Molecules are shown by their SMILES. The source made the active and inactive calls. No cut-off for these calls is given here.

Data set [1] is described as follows: Prodrug activation assessed as formation of O6-benzylguanine under oxygen-deficient condition at 20 uM after 1 hr by HPLC analysis in presence of xanthine/xanthine oxidase. In outline: (§1)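 Test agent at 20 μM (from DMSO) in 100 mM potassium phosphate pH 7.4 at 37 °C, with either cytochrome P450 reductase plus 1 mM NADPH, or 0.16 units/mL xanthine oxidase plus 1 mM xanthine. Oxygen deficiency came from glucose oxidase/catalase with 10 mM glucose. Aerobic mixtures omitted glucose and were shaken as shallow layers in sealed flasks. Samples at 0 and 1 h were quenched with acetonitrile and analysed by HPLC.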

For data set [2], the system named is EMT6. Description: Prodrug activation in mouse EMT6 cells assessed as formation of O6-benzylguanine under normoxic condition at 20 uM after 3 hrs by HPLC analysis. It counts as cell-based. As to conditions: emt6, 3 h. In outline: (§2)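 Cells at 10^7/mL with ~20 μM prodrug at 37 °C: EMT6 in DMEM with 10% FBS, DU145 in α-MEM with 10% FBS, each with 10 mM glucose. Normoxic suspensions were shaken as shallow layers in flasks. Oxygen-deficient incubations used sealed tubes with an extra 10 mM glucose, glucose oxidase 2 units/mL and catalase 120 units/mL. Samples at 0–3 h were acetonitrile-extracted and analysed by HPLC.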

A short description of data set [3]: Prodrug activation assessed as formation of O6-benzylguanine under oxygen-deficient condition at 20 uM after 1 hr by HPLC analysis in presence of NADPH:CYP450 reductase. The class given is ADME. In outline:
as §1

In data set [4] the test system is DU-145. As to the kind of experiment: Inhibition of AGT-mediated potentiation of laromustine-induced cytotoxicity in human DU145 cells at 40 uM pretreated for 6 hrs prior laromustine addition measured after 24 hrs incubation under oxygen deficiency condition by clonogenic assay. The class given is functional, cell-based. In outline:
(§3)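 DU145 monolayers seeded at 2.5 × 10^5 cells per flask and treated 3 days later. Pretreatment with prodrug for 6 h, then laromustine added in medium for 24 h at 37 °C; DMSO ≤ 0.05%. For oxygen deficiency, glucose oxidase 2 units/mL plus catalase 120 units/mL in high-glucose DMEM, with flasks nitrogen-flushed and sealed. Aerobic flasks were unsealed and lacked these enzymes. Colonies were crystal-violet stained after 10–14 days; plating in duplicate.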

The subject of data set [5] is DU-145. As to the kind of experiment: Prodrug activation in human DU145 cells assessed as formation of O6-benzylguanine under normoxic condition at 20 uM after 3 hrs by HPLC analysis. It counts as cell-based. As to conditions: du-145, 3 h. Summed up: as §2
A short description of data set [6]: Prodrug activation assessed as formation of O6-benzylguanine under normoxic condition at 20 uM after 1 hr by HPLC analysis in presence of NADPH:CYP450 reductase. The class given is ADME. Summed up: as §1
Data set [7] can be described thus: Prodrug activation assessed as formation of O6-benzylguanine under normoxic condition at 20 uM after 1 hr by HPLC analysis in presence of xanthine/xanthine oxidase. In outline: as §1
For data set [8], the system named is EMT6. As to the kind of experiment: Prodrug activation in mouse EMT6 cells assessed as formation of O6-benzylguanine under oxygen-deficient condition at 20 uM after 3 hrs by HPLC analysis. It counts as cell-based. The settings on record: emt6, 3 h. Summed up: as §2
In data set [9] the test system is DU-145. As to the kind of experiment: Inhibition of AGT-mediated potentiation of laromustine-induced cytotoxicity in human DU145 cells at 40 uM pretreated for 6 hrs prior laromustine addition measured after 24 hrs incubation under normoxic condition by clonogenic assay. The class given is functional, cell-based. In outline:
as §3

The species named for data set [10] is Homo sapiens. As to the kind of experiment: Inhibition of human recombinant AGT assessed as prevention of O6-(2-chloroethyl)guanine and N1,O6-ethanoguanine-DNA adduct repair at 50 uM after 30 mins by fluorescence assay. Summed up:
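About 40 fmol purified recombinant human AGT in stabilization buffer (20 mM Tris-HCl, 1 mM EDTA, BSA 1 mg/mL, 0.1 mM DTT, L1210 DNA, pH 7.4) preincubated with inhibitor for 30 min at 37 °C. It was then incubated 30 min at 37 °C with L1210 DNA bearing O6-chloroethylguanine/N1,O6-ethanoguanine lesions (~50 fmol). Unrepaired lesions were converted to cross-links at 50 °C for 2–3 h. Cross-linking was read by Hoechst 33258 fluorescence before and after heat denaturation.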

Data set [11] concerns DU-145. Description: Prodrug activation in human DU145 cells assessed as formation of O6-benzylguanine under oxygen-deficient condition at 20 uM after 3 hrs by HPLC analysis. The class given is cell-based. The settings on record: du-145, 3 h. Summed up: as §2
Data set [12] in a line: Prodrug activation assessed as formation of O6-benzylguanine in presence of Zn/EDTA. Summed up:
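Each agent at 50 μM in 50 mM Tris-HCl, 10 mM EDTA, pH 7.0, was shaken briefly with about 4 mg/mL Zn dust at room temperature. After centrifugation, the supernatant was analysed by reverse-phase HPLC with UV detection at 280 nm.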

The species named for data set [13] is Homo sapiens. As to the kind of experiment: Inhibition of human recombinant AGT assessed as prevention of O6-(2-chloroethyl)guanine and N1,O6-ethanoguanine-DNA adduct repair at 0.1 uM after 30 mins by fluorescence assay. Summed up:
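Purified recombinant human AGT (~40 fmol) in stabilization buffer (20 mM Tris-HCl, 1 mM EDTA, 1 mg/mL BSA, 0.1 mM DTT, 2 μg/mL L1210 DNA, pH 7.4) preincubated with inhibitor 30 min, 37 °C. Then added to L1210 DNA substrate treated with a chloroethylating hydrazine (~50 fmol lesions), 30 min, 37 °C. Heated 50 °C 2–3 h. Cross-links quantified by Hoechst 33258 fluorescence before/after heat denaturation. Inhibition derived from remaining cross-link precursors.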

Turning to `CC(C)(OC(=O)Nc1nc(OCc2ccccc2)c2nc[nH]c2n1)c1ccc([N+](=O)[O-])cc1`, the Drug metabolism in data set [1] is 14.8 µM; in the data set on EMT6 [2], “Not Active”; in data set [3], 13.9 µM; with DU-145 [5], “Not Active”; in data set [6] it was 0.1 µM; in data set [7], less than 0.05 µM. Besides, the Drug metabolism result in the data set on EMT6 [8] and in the data set with DU-145 [11] was “Active” throughout. Also, in the data set with DU-145 [4], the inhibition entry is “Active”. In addition, the inhibition result with DU-145 [9] was “inactive”. Also, the inhibition in the data set listed under Homo sapiens [10] is less than 1%. Further, the Drug degradation in data set [12] is reported as 54.8 %molar.
Consider `CC(OC(=O)Nc1nc(OCc2ccccc2)c2nc[nH]c2n1)c1ccc([N+](=O)[O-])cc1` (stereo unspecified), for which the Drug metabolism in data set [1] is 11.6 µM; in the data set on EMT6 [2], “Not Active”; in data set [3] it was 0.1 µM; with DU-145 [5] it was “Not Active”; in data set [6] it was less than 0.05 µM; in [7], less than 0.05 µM. Moreover, in the data set on EMT6 [8], the Drug metabolism entry is reported as “Active”. Further, the inhibition in the data set filed under Homo sapiens [10] is less than 1%. The Drug degradation in data set [12] was found to be 35.4 %molar.
Turning to `Nc1nc(OCc2ccccc2)c2nc[nH]c2n1`, in the data set filed under Homo sapiens [13], the inhibition was found to be 47%.
With `O=C(Nc1nc(OCc2ccccc2)c2nc[nH]c2n1)OCc1ccc([N+](=O)[O-])cc1`, the Drug metabolism in data set [1] was 2.8 µM; in the data set on EMT6 [2], “Not Active”; in data set [3], less than 0.05 µM; in the data set on DU-145 [5], “Not Active”; in [6], less than 0.05 µM; in data set [7] it was less than 0.05 µM. For the same compound, the Drug metabolism result with EMT6 [8] is “Active”. Moreover, in the data set listed under Homo sapiens [10], the inhibition was less than 1%. In addition, the Drug degradation in data set [12] is recorded as 4 %molar.

The values are drawn from ChEMBL document CHEMBL1949565, “4-nitrobenzyloxycarbonyl derivatives of O(6)-benzylguanine as hypoxia-activated prodrug inhibitors of O(6)-alkylguanine-DNA alkyltransferase (AGT), which produces resistance to agents targeting the O-6 position of DNA guanine” (J Med Chem, 2011).
